Assay results from different studies.
Each line is one published result; the experiments were not run side by side.
Target: Testis-specific serine/threonine-protein kinase 2 (TSSK2, Homo sapiens, UniProt Q96PF2)
Sequence (Q96PF2 1-358, as in one of the studies): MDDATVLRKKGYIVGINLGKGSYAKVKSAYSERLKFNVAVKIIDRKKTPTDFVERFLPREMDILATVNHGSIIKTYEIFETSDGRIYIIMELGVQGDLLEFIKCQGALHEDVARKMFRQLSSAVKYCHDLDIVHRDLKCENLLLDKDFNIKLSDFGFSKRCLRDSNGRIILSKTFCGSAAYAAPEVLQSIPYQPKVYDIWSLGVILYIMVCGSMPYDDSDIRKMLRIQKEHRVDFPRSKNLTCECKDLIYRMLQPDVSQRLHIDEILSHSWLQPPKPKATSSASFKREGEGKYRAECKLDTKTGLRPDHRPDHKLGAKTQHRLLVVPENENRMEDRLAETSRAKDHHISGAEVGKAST

SMILES	effect on	action	technique	concentration	endpoint	result
CNc1cccc2cc(C(=O)Nc3ccc(C(=O)O)cc3)c(=O)[nH]c12	enzyme activity	inhibitor	–	10 µM	inhibition	3.4%
CCN(CC)CCNC(=O)c1c(C)[nH]c(/C=C2\C(=O)Nc3ccc(F)cc32)c1C	enzyme activity	inhibitor	–	0.3 µM	inhibition	0%
O=C1NC(=O)c2cc(Nc3ccc(F)cc3)c(Nc3ccc(F)cc3)cc21	cell-free assay	–	–	0.5 µM	remaining signal	97.2%
CCCS(=O)(=O)Nc1ccc(F)c(C(=O)c2c[nH]c3ncc(-c4ccc(Cl)cc4)cc23)c1F	enzyme activity	inhibitor	–	1 µM	inhibition	< 10%
Cc1cnc(NC2CCOCC2)nc1-n1cnc(C(=O)NC(CN)c2cc(F)cc(Cl)c2)c1 (centres unmarked)	enzyme activity	inhibitor	radiometric	1 µM	remaining activity	108%
CNC(=O)c1cc(Oc2ccc(NC(=O)Nc3ccc(Cl)c(C(F)(F)F)c3)cc2)ccn1	enzyme activity	inhibitor	–	10 µM	inhibition	-1%
CN1CC(Oc2cnc(C#N)cc2-c2ccn3nc(NC(=O)C4CC4)cc3c2)C1	enzyme activity	inhibitor	–	1 µM	inhibition	0%
CCCOc1ccc(OC)c(F)c1C(=O)c1ccc(C(=O)N[C@@H]2CNC[C@H]2NC(=O)c2ccc3[nH]ncc3c2)cc1	enzyme activity	inhibitor	–	10 µM	remaining activity	87%
CC(C)(C)c1nc2c(s1)c1nc(N)ncc1c1ccc(NS(=O)(=O)c3c(F)cccc3F)c(F)c12	enzyme activity	inhibitor	radiometric	1 µM	remaining activity	95%
COc1cc(Cl)c(C(=O)N[C@@H](CN[C@H]2CC[C@@H](N)CC2)Cc2ccc(C#N)cc2)cc1-c1ccc(CN[C@H](C)c2ccc(C)cc2)o1	enzyme activity	inhibitor	–	1 µM	remaining activity	101%
O=C(Nc1cnn(-c2csc(C(=O)NC3COC3)c2)c1)Nc1c(F)cccc1Cl	enzyme activity	inhibitor	–	5 µM	remaining activity	95.1%
Cc1ccc(Nc2nccc(N(C)c3ccc4c(C)n(C)nc4c3)n2)cc1S(N)(=O)=O	enzyme activity	inhibitor	–	0.3 µM	inhibition	0%
COc1cc2ncnc(Nc3ccc(Oc4ccccc4)c(C)c3C)c2cc1OC	enzyme activity	inhibitor	–	1 µM	inhibition	3%
Cc1ccc(NC(=O)c2ccc(C)c(C(F)(F)F)c2)cc1C#Cc1nn(C2CCC(O)CC2)c2ncnc(N)c12 (centres unmarked)	cell-free assay	–	–	10 µM	remaining signal	96%
